# The other results are listed elsewhere or left out. Values without a mark were called inactive.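 Rule for the calls: active = inhibition of pump activity above 50%; inactive = the rest.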
# Target: ATP-dependent translocase ABCB1 (Homo sapiens) (UniProt P08183)
# Assay: blockers of ABCB1-mediated dye efflux – cell-based, single point, ABCG2 counter-screen, confirmation (AID 1451);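 note: 0% = DMSO and 100% = nicardipine full pump inhibition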
# Settings: CCRF-Adr cells, JC-1 efflux, flow cytometry; at 6.6 µM; active compounds read high
# Summary of the method: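 material = ABCB1-expressing CCRF-Adr cells | amount = 3 million cells per mL final in well | reagent = JC-1 substrate | compound dosing = single test-compound dose, 6.6 µM final | timing = 10 min exposure, 25 °C | measured by = flow cytometry, 530 nm emission | control set = nicardipine as high control, DMSO as low control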
# Sequence of ATP-dependent translocase ABCB1 (Homo sapiens) (P08183 whole entry, looked up): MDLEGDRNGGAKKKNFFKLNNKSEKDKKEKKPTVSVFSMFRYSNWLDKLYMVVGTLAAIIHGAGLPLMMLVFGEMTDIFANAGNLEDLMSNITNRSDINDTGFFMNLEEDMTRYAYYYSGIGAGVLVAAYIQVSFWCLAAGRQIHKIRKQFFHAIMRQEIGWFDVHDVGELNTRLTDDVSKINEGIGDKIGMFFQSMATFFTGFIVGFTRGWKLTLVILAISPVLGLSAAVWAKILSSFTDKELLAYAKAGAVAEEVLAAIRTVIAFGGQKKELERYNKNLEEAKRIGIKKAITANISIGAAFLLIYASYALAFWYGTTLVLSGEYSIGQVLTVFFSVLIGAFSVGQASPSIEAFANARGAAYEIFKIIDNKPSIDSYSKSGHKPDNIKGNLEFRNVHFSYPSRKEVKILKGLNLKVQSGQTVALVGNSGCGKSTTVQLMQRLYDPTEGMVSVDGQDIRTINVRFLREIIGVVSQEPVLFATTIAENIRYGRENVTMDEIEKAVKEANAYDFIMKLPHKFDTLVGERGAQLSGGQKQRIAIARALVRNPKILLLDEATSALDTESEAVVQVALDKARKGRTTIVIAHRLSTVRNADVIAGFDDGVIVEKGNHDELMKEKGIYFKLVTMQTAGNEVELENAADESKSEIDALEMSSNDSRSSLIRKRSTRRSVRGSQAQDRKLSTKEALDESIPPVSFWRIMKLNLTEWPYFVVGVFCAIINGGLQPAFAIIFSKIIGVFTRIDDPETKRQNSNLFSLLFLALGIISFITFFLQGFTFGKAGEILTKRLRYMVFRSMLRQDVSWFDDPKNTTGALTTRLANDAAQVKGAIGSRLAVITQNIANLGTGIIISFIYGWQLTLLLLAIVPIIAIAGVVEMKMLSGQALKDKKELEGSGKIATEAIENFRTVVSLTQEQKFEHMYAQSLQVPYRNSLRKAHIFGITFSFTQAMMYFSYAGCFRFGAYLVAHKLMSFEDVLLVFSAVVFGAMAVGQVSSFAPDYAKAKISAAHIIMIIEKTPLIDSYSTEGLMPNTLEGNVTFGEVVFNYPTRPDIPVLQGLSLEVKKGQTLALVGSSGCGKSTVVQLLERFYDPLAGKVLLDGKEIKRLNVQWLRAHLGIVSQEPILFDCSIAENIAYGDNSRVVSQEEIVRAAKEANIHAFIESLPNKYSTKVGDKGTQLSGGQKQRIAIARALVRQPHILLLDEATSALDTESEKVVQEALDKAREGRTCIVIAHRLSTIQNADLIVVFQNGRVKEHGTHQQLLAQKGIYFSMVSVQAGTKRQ
smiles,measurement,value
COC(=O)COc1cc(C)cc2oc(=O)c3c(c12)CCCC3,inhibition,1.84%
